KCNQ1 inh: human KCNQ1 channel inhibition; P51787; CHO-K1 KCNQ1, FluxOR thallium flux fluorescence; active compounds read high; B-score at 10 µM; 1.3% of 310,000 active; AID 2642;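 active means compounds whose thallium flux B-score, printed positive for inhibition, exceeds three library SD while starting fluorescence stays within three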;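 further: channel opened by potassium depolarization with thallium stimulus after 20 min compound exposure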
Kir21 inh: Kir2.1 (mouse) channel inhibition | HEK293-Kir2.1, FluxOR thallium flux fluorescence; active compounds read low | P35561 | 0.85% of 310,000 active | AID 1672 | B-score at 10 µM;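 active means fluorescence ratio B-score at or below minus 3 SD of library scores, with starting-brightness B-score within 2 SD, cut at about -4.2 in these data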;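 further: channel flux triggered by added potassium and thallium sulfate stimulus; B-score of peak minus minimum fluorescence over baseline after thallium stimulus; more negative B-score means stronger Kir2.1 block with less thallium influx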
KCNK3 block: human KCNK3 channel inhibition, primary screen; CHO-KCNK3 thallium flux, FluxOR fluorescence; active compounds read low; B-score at 10 µM; 0.84% of 340,000 active;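 active means B-score under library mean minus 4 SD, starting fluorescence ratio at most library mean plus 5 SD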;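 further: more negative B-score means stronger inhibition of thallium flux through KCNK3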
Target sequence (O14649 whole entry, looked up): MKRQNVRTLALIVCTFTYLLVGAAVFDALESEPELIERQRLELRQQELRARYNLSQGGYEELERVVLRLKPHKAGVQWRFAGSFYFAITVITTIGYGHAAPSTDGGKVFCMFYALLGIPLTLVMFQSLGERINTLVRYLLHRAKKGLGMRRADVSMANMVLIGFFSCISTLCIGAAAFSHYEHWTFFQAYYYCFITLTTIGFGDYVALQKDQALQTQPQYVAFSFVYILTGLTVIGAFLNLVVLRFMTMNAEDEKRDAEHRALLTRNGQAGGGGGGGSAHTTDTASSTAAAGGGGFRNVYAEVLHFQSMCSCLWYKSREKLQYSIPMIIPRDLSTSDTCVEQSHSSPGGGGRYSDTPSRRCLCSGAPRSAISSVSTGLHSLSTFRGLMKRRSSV
KCNQ1 act: potentiates or activates the human KCNQ1 potassium channel; P51787; CHO-K1 KCNQ1, thallium flux FluxOR fluorescence; active compounds read high; B-score at 10 µM; 0.35% of 310,000 active; AID 2648;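 active means fluorescence ratio B-score, a plate-corrected score, at least three library SD, with initial intensity B-score within 5 SD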
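Doses: Single concentration per compound, DMSO matched to controls | Test system: KCNQ1-transfected CHO-K1 cells | Timing: 90 min dye loading and 20 min compound exposure, both at room temperature | Measured by: Kinetic FluxOR thallium fluorescence, 10-s 1-Hz baseline, 110-s post-stimulus read | Medium: Assay buffer with matched DMSO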
KCNK9 inh: human KCNK9 channel inhibition | HEK293 KCNK9, FluxOR thallium flux fluorescence; active compounds read low | Q9NPC2 | B-score at 10 µM | 1.2% of 310,000 active;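 active means ratio B-score over 3 SD below the library mean, with starting fluorescence within 5 SD of its mean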;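 further: negative B-score means less thallium flux so channel inhibition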
hERG rescue: compounds protecting human hERG from proarrhythmic drug block | Q12809 | CHO-hERG, FluxOR thallium flux, dofetilide IC70 present | activation (rescue from dofetilide block), less the hit threshold, % at 10 µM | AID 1511 | 0.51% of 310,000 active;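 active means activation above the mean of controls blocked by dofetilide plus 5 SD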;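 further: thallium influx through hERG after potassium depolarization seen as dye fluorescence rise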
KCNK3 inh conf: confirmation of human KCNK3 two-pore domain potassium channel inhibitors; shares compounds with KCNK3 block; 99% of 2,400 active; AID 651638; ratio percent of control, % at 10 µM; CHO-KCNK3 thallium flux, FluxOR fluorescence; 0% buffer, 100% carvedilol maximal block;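 active means ratio percent of control, averaged over triplicates, above buffer control mean plus 5 SD, cut at about 64% in these data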;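 further: ratio is the fluorescence rise from min to max over baseline after thallium stimulus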
KCNK3 noninduced: counter-screen for KCNK3 inhibitors: effect in non-induced cells; non-induced KCNK3 parental cells, FluxOR thallium flux; active compounds read low; shares compounds with KCNK3 block; 40% of 2,400 active; thallium flux ratio (lower = more inhibition) at 10 µM;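 active means thallium flux ratio, averaged over three wells, more than 5 SD below the buffer control mean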;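 further: host cells are CHO cells without KCNK3 induction; ratio is peak minus trough fluorescence over baseline then normalized to buffer controls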
Numbers without * were called inactive; i = inactive; x = no result given. Most compounds without a hit are left out; they make up all but 3.8% or so of the library.

SMILES	KCNQ1 inh	Kir21 inh	KCNK3 block	KCNQ1 act	KCNK9 inh	hERG rescue	KCNK3 inh conf	KCNK3 noninduced
CCOC(=O)C1CCN(C(=O)Nc2cc(Cl)cc(Cl)c2)CC1	i	-0.91	-9.9*	i	i	-3	111*	i
CCCCOc1ccc(C(=O)NCC(=O)NC2CCC(C)CC2)cc1 (centres undefined)	i	2.1	i	i	i	-10	x	x
Cc1ccc(C)c(Nc2cc(C(=O)NCc3cccnc3)c3ccccc3n2)c1	i	-0.85	-8.9*	i	-7.9*	-16	87*	i
Cc1c(C(=O)OCc2ccc(F)cc2)sc2nc3n(c(=O)c12)CCC3	i	1.1	i	i	i	-12	x	x
c1ccc(Oc2cccc(OCCCCSc3ncccn3)c2)cc1	i	-0.17	-11*	i	i	-11	89*	0.15*
Cc1sc2ncnc(N3CCC(C(=O)Nc4ccc(OC(F)F)c(Cl)c4)CC3)c2c1C	x	x	-13*	x	x	x	142*	0.14*
CCOC(=O)C1=C(C)NC2=C(C(=O)c3ccccc32)C1c1cccc2ccccc12 (centres undefined)	i	-1.5	-11*	i	i	-4	113*	0.15*
Cc1ccc(CCNC(=O)C(C)n2nc(C)c3c(C)n(-c4ccccc4)nc3c2=O)cc1 (centres undefined)	i	1.3	i	i	i	-7	x	x
CCOC(=O)c1cc2c(=O)n3ccccc3nc2n(Cc2ccco2)c1=NC(=O)c1ccccc1OCC	i	-2.8	-8.8*	i	i	-12	91*	i
COc1ccc(CC(=O)NNC(=O)c2cc(C)oc2C)cc1OC	i	0	i	i	i	-1	x	x
C=CCn1c(NC(C)c2cc(Cl)ccc2O)nc2ccccc21 (centres undefined)	i	-1.3	-12*	i	-6.6*	-6	122*	0.14*
O=c1oc2cc(Oc3c([N+](=O)[O-])cc(C(F)(F)F)cc3[N+](=O)[O-])ccc2c2c1CCCC2	11*	-3.5	-9.7*	i	i	-21	136*	0.14*
O=C(CCn1c(=O)oc2cc(Cl)ccc21)Nc1ccc(N2CCOCC2)cc1	i	0.52	i	i	i	-3	x	x
CN(c1ccccc1)S(=O)(=O)c1cccc(NC(=O)c2cc(=O)c3ccccc3o2)c1	i	-0.23	-10*	i	i	-8	137*	i
Cc1cc(O)c(C(C)C)cc1NC(=O)Nc1cc(Cl)ccc1Cl	x	x	-12*	x	x	x	114*	0.16*
COc1ccc(C(=O)NCCCN(C)CCCNC(=O)c2ccc(OC)cc2)cc1	i	-1.4	i	i	i	-5	x	x
C=CCNC(=O)C1CC(=O)N(c2ccc(OCC(=O)Nc3ccc(Cl)cc3)cc2)C1 (centres undefined)	i	0.54	i	i	i	-7	x	x
Cc1cccc(C)c1NC(=O)c1cnccn1	i	0.15	i	i	i	-3	x	x
COc1ccc(S(=O)(=O)N2CCN=C2SCc2cccnc2)cc1	i	-0.9	i	i	i	-7	x	x
Nc1ccc(S(=O)(=O)N2CCC(Cc3ccccc3)CC2)cc1	i	2.5	i	i	i	-6	x	x
COc1ccc(Cn2c(/C=C/c3ccccc3)nc3ccccc32)cc1	i	0.02	-9.5*	i	-6.8*	-8	101*	0.15*
Cc1cc(OCC(=O)N2CCc3ccccc3C2)c(C)cc1Br	i	-0.76	-8.8*	i	i	-4	130*	0.14*
CCc1ccc(NC(=O)c2sc3nc(C)nc(N4CCN(c5ccccn5)CC4)c3c2C)cc1	6*	-0.08	-12*	i	i	-15	139*	0.11*
CN(CC(=O)Nc1cccc(F)c1)CC(=O)Nc1ccccc1Oc1ccccc1	i	0.47	-9*	i	i	-13	105*	i
CSc1nsc(SCC(=O)NCc2ccc(C)cc2)n1	i	-0.4	i	i	i	-5	x	x
SMILES	KCNQ1 inh	Kir21 inh	KCNK3 block	KCNQ1 act	KCNK9 inh	hERG rescue	KCNK3 inh conf	KCNK3 noninduced
CC(C)(C)OC(=O)C[C@H]1C/C=C\C[C@@H](CC(=O)NCCO)C(=O)N[C@H](C(C)(C)C)COC1=O	x	x	i	x	x	x	x	x
S=C(c1ccc(-c2cc(Cl)ccc2Cl)o1)N1CCOCC1	i	0.7	-8.9*	i	i	-9	126*	0.14*
CC(C)c1ccc(C(C)NCCS(=O)(=O)c2ccc(Br)cc2)cc1 (centres undefined)	i	-4.7*	-8.9*	i	i	-14	69*	0.14*
CC1(C)CC(=O)C2=C(C1)c1c(ccc3ccccc13)NC2c1ccc(Br)o1 (centres undefined)	i	-0.72	-10*	i	i	-12	113*	i
CC1(C)Cc2c(C#N)c(NCC3CCCO3)nc(-c3ccco3)c2CO1 (centres undefined)	i	0.02	i	i	i	-7	x	x
COc1ccc(-c2csc(N(CC3CCCO3)C(=O)c3cccs3)n2)cc1 (centres undefined)	i	0.13	-10*	i	i	-14	117*	i
Cc1cc(OCC(=O)Nc2ccc(N3CCN(C)CC3)cc2)ccc1Cl	i	0.61	i	i	i	-13	x	x
COCCNC(=O)C1CCCN(S(=O)(=O)c2cccc3nsnc23)C1 (centres undefined)	i	-1	i	i	i	-6	x	x
CCCOC(=O)/C(=C\C=C\c1ccccc1)NC(=O)c1ccccc1	i	0.49	-10*	i	i	-7	147*	0.15*
CCCSc1nc(N2CCOCC2)c2c(c1C#N)CCCC2	i	0.05	-12*	i	i	-2	112*	0.15*
c1cn(-c2ccc(-c3ccnc4ncnn34)cc2)cn1	i	-0.23	i	i	i	-3	x	x
Cc1c(Cl)cccc1NC(=O)C1CC2CCC1C2 (centres undefined)	i	0.06	i	i	i	-8	x	x
CCN(CC)S(=O)(=O)c1ccc(N2CCN(S(=O)(=O)c3ccccc3)CC2)nc1	i	-1.6	i	i	i	-12	x	x
Cc1ccc(COC(=O)NCc2cccnc2)cc1	i	0.14	i	i	i	-7	x	x
CN1CCN(CC(=O)N2c3ccccc3C(C)(c3ccc(Cl)cc3)CC2(C)C)CC1 (centres undefined)	i	-4.8	i	i	i	-10	x	x
CCOC(=O)/C(C#N)=C/c1cc2ccccc2nc1N1CCCCC1	12*	-0.01	-9.5*	i	-7.3*	-9	0	i
Cc1cn(CC(=O)NCCN2CCOCC2)c(=O)[nH]c1=O	x	x	i	x	x	x	x	x

Screens: PubChem BioAssay, Johns Hopkins Ion Channel Center
